The values that follow come from ChEMBL document CHEMBL1153722, “Design, synthesis, and characterization of peptide-based rab geranylgeranyl transferase inhibitors” (J Med Chem, 2009).

SMILES strings stand for the structures. Calls of active or inactive are those of the source. No cut-off for these calls is given here. Square brackets hold non-standard residues; d marks the D form. Peptide text beside a SMILES is read from it. * marks the point of attachment. NMeF = CN[C@@H](Cc1ccccc1)C(=O)O; Undecanoyl = CCCCCCCCCCC(=O)*; Cbz = O=C(OCc1ccccc1)*; NHOH = ON*

Series [1] in a line: Displacement of Mant-FPP from rat recombinant Rab geranylgeranyltransferase by co-titration based fluorescence assay. The procedure, abridged:
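RabGGTase was titrated into 300 nM Mant-FPP at several fixed inhibitor concentrations. Apparent Kd of Mant-FPP was obtained at each inhibitor level by quadratic fitting. Linear versus hyperbolic dependence of apparent Kd on inhibitor concentration was taken as competitive versus partially competitive binding.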

Series [2] is filed under the species Rattus norvegicus. The series can be described thus: Displacement of NBD-FPP from rat recombinant Rab geranylgeranyltransferase by fluorescence titration. Put shortly:
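Displacement titration: 400 nM NBD-FPP was pre-equilibrated with 550 nM RabGGTase. Inhibitor was added stepwise in 1 or 5 μM increments while NBD fluorescence was monitored. The end point was controlled by a final addition of GGPP to 4 μM.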

Series [3] is described as follows: Inhibition of rat recombinant Rab geranylgeranyltransferase by SDS-PAGE end point assay. Put shortly: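 End-point transfer of fluorescent prenyl analogues (NBD-GPP or NBD-FPP) to protein substrates was run for 10 min at varied inhibitor concentrations. Substrates were GST-KiRas for FTase, GST-RhoA for GGTase-I and Rab7 for RabGGTase. Reactions were quenched with SDS sample buffer and run on SDS-PAGE. Fluorescent bands were quantified by densitometry.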

In series [4] the test system is COS-7 (Chlorocebus aethiops). Kind of series: Inhibition of recombinant Rab geranylgeranyltransferase expressed in COS-7 cells assessed as inhibition of geranylgeranylation of EYFP-Rab7 protein by Western blot. More on the design: concentration or dose not given beside the values. To be noted: dose or concentration not given here. (A western blot detects proteins with antibodies after separation by electrophoresis.)

Series [5] relates to COS-7 (Chlorocebus aethiops). Kind of series: Inhibition of recombinant Rab geranylgeranyltransferase expressed in COS-7 cells assessed as inhibition of geranylgeranylation of EYFP-Rab7 protein at 10 to 100 uM by Western blot relative to compactin.
Series [6] can be described thus: Inhibition of rat recombinant Rab geranylgeranyltransferase iin presence of canine Rab7 and rat REP1 by NBD-FPP based continuous fluorimetric assay. Put shortly: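 Continuous fluorometric assay in 96/384-well format: 3 μM Rab7, 3 μM REP1, 9 μM NBD-FPP and 400 nM RabGGTase, with or without inhibitor. IC50 was calculated from three independent measurements.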
For series [7], the system named is COS-7 (Chlorocebus aethiops). The series can be described thus: Cytotoxicity in monkey COS-7 cells at 100 uM. The following applies: COS-7, 100 µM.
Series [8] deals with protein farnesyltransferase (Rattus norvegicus). The series can be described thus: Inhibition of rat recombinant FTase by SDS-PAGE end point assay.
For series [9], the target named is geranylgeranyltransferase type-I (Rattus norvegicus). Kind of series: Inhibition of rat recombinant GGTase-1 by SDS-PAGE end point assay.
For series [10], the species on record is Rattus norvegicus. The series can be described thus: Inhibition of rat recombinant Rab geranylgeranyltransferase at 100 uM in presence of canine Rab7 and rat REP1 NBD-FPP based continuous fluorimetric assay. The procedure, abridged:
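Continuous fluorometric assay in 96/384-well format: 3 μM Rab7, 3 μM REP1, 9 μM NBD-FPP and 400 nM RabGGTase, with or without inhibitor. […] IC50 was calculated from three independent measurements.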

Usually Ki stands for the equilibrium dissociation constant of an inhibitor or competing ligand from its target. Usually IC50 stands for the concentration needed to halve the response being measured. The inhibition is how much of the control response was suppressed. As to `CCCCCCCCCCC(=O)N[C@@H](Cc1cnc[nH]1)C(=O)N[C@@H](Cc1c[nH]cn1)C(=O)N[C@@H](Cc1ccc(O)cc1)C(=O)N(C)CCc1ccccn1`, the Ki in series [1] was 1.1 µM. Further, the Activity result in series [2] and in series [5] was “Dose-dependent effect” throughout. In addition, in series [3], the IC50 was found to be 10 µM. In addition, the inhibition in series [4] came out at 70%.

As for `O=C(CNC(=O)[C@H](Cc1c[nH]cn1)NC(=O)c1coc(-c2ccccc2)n1)N[C@@H](Cc1cn(C(c2ccccc2)(c2ccccc2)c2ccccc2)cn1)C(=O)O`, the concentration for half-maximal inhibition (IC50) in series [6] was 8.1 µM; in series [3], 14 µM; in [8], 13 µM; in series [9] it was 6.9 µM. Besides, in [1], the inhibition constant Ki was 5.3 µM. Moreover, the result in [2] was Active. For the same compound, the Activity entry was “Non-toxic” in [7] and “Dose-dependent effect” in [5]. The inhibition in series [4] stood at 70%.

`CCCCCCCCCCCOc1ccc(C(=O)N[C@@H](Cc2c[nH]cn2)C(=O)N[C@@H](Cc2ccc(O)cc2)C(=O)N[C@@H](Cc2ccccc2)C(=O)NCCCn2ccnc2)cc1`: the half-inhibitory concentration (IC50) in series [6] worked out at 12.3 µM. In addition, the inhibition in series [10] is 7%.

On to `CN(C(=O)[C@H](Cc1cnc[nH]1)NC(=O)OCc1ccccc1)[C@@H](Cc1ccccc1)C(=O)N[C@@H](Cc1ccc(O)cc1)C(=O)NO`, for which, in [1], the inhibitory constant (Ki) was 14.5 µM. For the same compound, the outcome in series [2] was Active. For the same compound, the inhibition in series [4] stood at 70%. In addition, in series [5], the Activity result is “Dose-dependent effect”.

For `CCCCCCCCCCC(=O)N[C@@H](Cc1ccc(O)cc1)C(=O)N[C@@H](Cc1c[nH]cn1)C(=O)N[C@@H](Cc1ccc(O)cc1)C(=O)N(C)CCc1ccccn1`, the half-inhibitory concentration (IC50) was 6.3 µM in [6], 4.3 µM in series [3], > 100 µM in series [8] and > 100 µM in [9]. For the same compound, the inhibition constant Ki in series [1] amounted to 2.8 µM. Besides, in series [2], the outcome was Active. Moreover, the results for the Activity result in series [7] and in series [5] were “Non-toxic” and “Dose-dependent effect”, respectively. Also, the inhibition in [4] was found to be 70%.

Take `CN(C(=O)[C@@H](Cc1c[nH]cn1)NC(=O)OCc1ccccc1)[C@@H](Cc1ccccc1)C(=O)N[C@@H](Cc1ccc(O)cc1)C(=O)O`: the IC50 in series [6] was 22.7 µM. Further, in series [1], the Ki was 4.5 µM. In addition, in series [2], the result was Active.

On to `CCCCCCCC(=O)N[C@@H](Cc1c[nH]cn1)C(=O)N[C@@H](Cc1ccccc1)C(=O)N[C@@H](Cc1ccc(O)cc1)CN(C)CCc1ccccn1`, for which the 50% inhibitory concentration (IC50) turned out to be 2.8 µM in series [6], 8.8 µM in series [3], 98 µM in series [8] and 97 µM in series [9].

For the compound `O=C(CNC(=O)[C@H](Cc1cn(C(c2ccccc2)(c2ccccc2)c2ccccc2)cn1)NC(=O)c1coc(-c2ccccc2)n1)N[C@@H](Cc1c[nH]cn1)C(=O)O`, the IC50 is 38 µM in series [6], 41 µM in series [3], 14 µM in series [8] and 2.6 µM in series [9]. Further, the inhibition in [10] turned out to be 86%.

Turning to `CCCCCCCCCCC(=O)N[C@@H](Cc1c[nH]cn1)C(=O)N[C@@H](Cc1c[nH]cn1)C(=O)N[C@@H](Cc1ccc(O)cc1)C(=O)NCCc1ccccn1`, the IC50 in series [6] is > 100 µM. In addition, the inhibition in [10] worked out at 80%.

As to `CN(C(=O)[C@H](Cc1c[nH]cn1)NC(=O)OCc1ccccc1)[C@@H](Cc1ccccc1)C(=O)N[C@H](Cc1ccc(O)cc1)C(=O)NO`, the IC50 in series [6] worked out at 13.6 µM.

Consider `CN(C(=O)[C@H](Cc1cnc[nH]1)NC(=O)OCc1ccccc1)[C@@H](Cc1ccccc1)C(=O)N[C@@H](Cc1c[nH]c2ccccc12)C(=O)NO` (Cbz-His-[NMeF]-Trp-{NHOH}), for which the inhibition in [4] is 70%. For the same compound, the Activity entry in series [5] is “Dose-dependent effect”.

Consider `CCCCCCCCCCCOc1ccc(C(=O)N[C@@H](Cc2c[nH]cn2)C(=O)N[C@@H](Cc2c[nH]cn2)C(=O)N[C@@H](Cc2c[nH]cn2)C(=O)NCCCCN)cc1`, for which the IC50 in series [6] turned out to be 24 µM.

Turning to `CN(C(=O)[C@H](Cc1c[nH]cn1)NC(=O)OCc1ccccc1OCc1ccccc1)[C@H](CN[C@@H](Cc1ccccc1)C(=O)O)Cc1ccc(O)cc1`, the half-inhibitory concentration (IC50) in [6] was 19.3 µM.

Consider `Cc1nc(C(=O)NCC(=O)N[C@@H](Cc2ccccc2)C(=O)N[C@@H](Cc2c[nH]cn2)C(=O)O)c(C)o1`, for which the half-maximal inhibitory concentration (IC50) in series [6] was > 50 µM.

As to `CCCCCCCCCCC(=O)N[C@@H](Cc1ccc(O)cc1)C(=O)N[C@@H](Cc1c[nH]cn1)C(=O)N[C@@H](Cc1ccc(O)cc1)C(=O)OC` (Undecanoyl-Tyr-His-Tyr-OMe), the half-inhibitory concentration (IC50) in [6] amounted to 3.9 µM.

Regarding `O=C(CNC(=O)c1coc(-c2ccccc2)n1)N[C@@H](Cc1ccccc1)C(=O)N[C@@H](Cc1cn(C(c2ccccc2)(c2ccccc2)c2ccccc2)cn1)C(=O)O`, the IC50 is 25 µM in [6], 31 µM in series [3], 3.4 µM in series [8] and 5.6 µM in series [9].

In the case of `O=C(CNC(=O)c1csc(-c2cccs2)n1)N[C@@H](Cc1ccccc1)C(=O)N[C@@H](Cc1cn(C(c2ccccc2)(c2ccccc2)c2ccccc2)cn1)C(=O)O`, in series [6], the IC50 worked out at 36 µM.

For `O=C(O)C(O)(Cc1cccnc1)P(=O)(O)O` (stereo not given), the inhibition in series [4] was found to be 70%. Also, the Activity entry in series [5] was “Dose-dependent effect”.

`CN(C(=O)[C@@H](Cc1c[nH]cn1)NC(=O)/C=C/c1ccc(-c2ccccc2)cc1)[C@H](CN[C@@H](Cc1ccc(O)cc1)C(=O)O)Cc1ccc(O)cc1`: the half-inhibitory concentration (IC50) in [6] stood at 22.7 µM.

For the compound `O=C(CNC(=O)[C@H](Cc1c[nH]cn1)NC(=O)c1coc(-c2ccccc2)n1)N[C@@H](Cc1ccccc1)C(=O)O`, in [6], the IC50 was > 50 µM.

For the compound `O=C(CNC(=O)c1csc(-c2cccnc2)n1)N[C@@H](Cc1ccccc1)C(=O)N[C@@H](Cc1c[nH]cn1)C(=O)O`, the concentration for half-maximal inhibition (IC50) in series [6] was > 50 µM.

Regarding `O=C(CNC(=O)c1csc(-c2cccs2)n1)N[C@@H](Cc1ccccc1)C(=O)N[C@@H](Cc1c[nH]cn1)C(=O)O`, the IC50 in [6] was 41 µM.

`CCCCCc1ccc(CCC(=O)N[C@H](Cc2ccc(O)cc2)C(=O)N[C@@H](Cc2ccc(O)cc2)C(=O)N[C@@H](Cc2ccccc2)C(=O)O)cc1`: in series [6], the 50% inhibitory concentration (IC50) was 11 µM.

Regarding `CCCCCCCCCCC(=O)N[C@@H](Cc1c[nH]cn1)C(=O)N[C@@H](Cc1ccccc1)C(=O)N[C@@H](Cc1ccc(O)cc1)C(=O)N(C)CCc1ccccn1`, the Ki in series [1] worked out at 5.4 µM. Also, in series [3], the IC50 was 2.8 µM. Also, in series [4], the inhibition worked out at 70%. The Activity result in [5] was “Dose-dependent effect”.

Regarding `CCCCCCCCCCC(=O)N[C@@H](Cc1ccc(O)cc1)C(=O)N[C@@H](Cc1c[nH]cn1)C(=O)N[C@@H](Cc1ccc(O)cc1)C(=O)NCCCCN`, the IC50 in series [6] amounted to 7.1 µM.

Regarding `CCC/C=C\c1ccccc1/C=C/C(=O)N[C@H](Cc1c[nH]cn1)C(=O)N(C)[C@H](CN[C@H](Cc1ccccc1)C(=O)O)Cc1ccc(O)cc1`, the concentration for half-maximal inhibition (IC50) in series [6] was 15.2 µM.

On to `CCCCCCCCCCCOc1ccc(C(=O)N[C@@H](Cc2ccc(O)cc2)C(=O)N[C@@H](Cc2ccc(O)cc2)C(=O)N[C@@H](Cc2ccc(O)cc2)C(=O)NCCCCN)cc1`, for which the IC50 in series [6] turned out to be 11.6 µM.

`Cc1nc(C(=O)NCC(=O)N[C@@H](Cc2ccccc2)C(=O)N[C@@H](Cc2cn(C(c3ccccc3)(c3ccccc3)c3ccccc3)cn2)C(=O)O)c(C)o1`: in series [6], the concentration for half-maximal inhibition (IC50) is 46 µM.
